Assay results from ChEMBL document CHEMBL4513216, “Probing the Open Global Health Chemical Diversity Library for Multistage-Active Starting Points for Next-Generation Antimalarials” (ACS Infect Dis, 2020).

assay: Toxicity liver stage against HepG2, at 10uM; type: cell-based; parameters: test concentration 10 uM, cell line HepG2-A16-CD81EGFP; conditions: human, HepG2-A16-CD81EGFP cells; read-out: INHIBITION
In short: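 Uninfected HepG2-A16-CD81EGFP cells, 3 × 10^3 per well, 1536-well, plated on prespotted compound at 10 μM final, parasite-free screening media added to match infected plates; puromycin 10 μM positive, DMSO 0.5% negative; run in parallel with 48 h PbLuc assay at 37 °C, 5% CO2; viability by CellTiter-Glo luminescence, normalized to controls.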

Compound | cytotoxicity at 10 µM
CN1CCC(CNC(=O)c2cccc(C(F)(F)F)c2)c2ccccc21 (stereo not drawn) | 17.4%
CC(=O)N[C@@H]1CN(C(=O)c2cnc3ccccc3c2)C[C@H]1O | -12.1%
O=C(C1CCOCC1)N1C[C@@H]2CC[C@H]1CN(C1Cc3ccccc3C1)C2 | -0.317%
CC(=O)NC1CCCN(C(=O)NCc2ccc(-c3ccn[nH]3)cc2)C1 (stereo not drawn) | -7.84%
Cc1cc(C)c(CNC(=O)NCCCNc2ccccn2)c(=O)[nH]1 | -43%
O=C(NCC1CC[C@@]2(CNCCOC2)O1)c1cccnc1 (stereo partly drawn) | 2.32%
COc1cccc(C(C(=O)O)N2CCCN(C3CCCC3)CC2)c1OC (stereo not drawn) | -11.3%
CN(C)C(CNS(=O)(=O)c1cnn(C)c1)c1cccc(F)c1 (stereo not drawn) | 5.66%
Nc1cc2c(nn1)CCN(C(=O)CCc1ccc3c(c1)OCO3)C2 | 3.23%
Cc1cc(C(=O)N2CCN(c3nc4c(C(C)C)cccc4s3)CC2)no1 | 16.7%
CC(C)(C)C(O)CN1CCN(CC(=O)NC2CCOCC2)CC1 (stereo not drawn) | -8.06%
Cc1nc(C)c(CC(=O)NCc2ccccc2F)s1 | 6.23%
O=C(CCn1cccn1)N1CC[C@@H](c2ccc3ccccc3c2)[C@H](O)C1 | 2.03%
Cc1cc(CN2C[C@@H]3CCCO[C@@H]3[C@H](NS(C)(=O)=O)C2)no1 | 11.5%
CCN(CC)C(=O)CN(C)C(=O)c1cccn1CCc1ccccc1 | 1.98%
C[C@@H]1CN(C2(C(=O)N3CCOCC3)Cc3ccccc3C2)C[C@H](C)O1 | 1.12%
CN(C)C1CC2(CCN(C(=O)NC3CC3)CC2)c2ccccc21 (stereo not drawn) | -112%
CCSc1ccc(C(C)NC(=O)CNS(C)(=O)=O)cc1 (stereo not drawn) | 10.4%
O=C(NC1CCCCC1)N1C[C@H]2CN(c3cnccn3)C[C@@]2(C(=O)O)C1 | 13.7%
CC(NC(=O)c1cccs1)C(=O)NS(=O)(=O)c1cccc(C#N)c1 (stereo not drawn) | -7.23%
Cc1ccc(C)c(N2CCN(CC3(O)CCNC3)CC2)c1 (stereo not drawn) | -5.83%
CN(C(=O)c1cccn1C)C1CCC(NC(=O)OC(C)(C)C)CC1 (stereo not drawn) | -4.18%

Compound | cytotoxicity at 10 µM
CC(C)(C)Nc1nc(-c2cccnc2)c(-c2ccnc(NCCO)n2)s1 | -5.64%
Cc1ccc(NC(=O)c2cc3c(=O)n(C)c(=O)n(C)c3nc2C)cc1Cl | -7.15%
CC(=O)N1CCC(C(=O)Nc2nc(C3CC3)cs2)CC1 | -3.28%
CCCn1nnnc1COc1cc(OC)ccc1C(N)=O | -4.42%
CC(=O)N(Cc1ncc(C)o1)C1CCN(CCCc2cnn(C)c2)C1 (stereo not drawn) | 8.11%
O=C(NCCSc1ccccc1F)NCc1cccnc1 | -5.31%
CCN(CC)S(=O)(=O)c1ccc(CNC(=O)c2cc(C)on2)cc1 | 27.4%
CO[C@@H]1CN(c2ccccc2)S(=O)(=O)[C@@]12CCN(CC1CC1)C2 | 1.84%
CC(C)N1CC[C@H](c2nnc(Cc3c[nH]c4ccccc34)o2)C1 | -9.04%
CCNC(=O)CN1CCC(OCC2CCCO2)CC1 (stereo not drawn) | -3.78%
Cc1cnc(CN2CCN(c3nc(C)cs3)C(C)C2)cn1 (stereo not drawn) | 2.74%
Cc1cnn(CC2CN(CCS(=O)(=O)C(F)(F)F)CCO2)c1 (stereo not drawn) | 2.5%
Cc1ccc(NC2CCN(C(=O)c3nccc4ccccc34)CC2)nn1 | -13.5%
COc1ccc(OC)c(-n2cnnc2COC(C)C)c1 | -6.57%
Cc1cc(C(=O)N2CCNC(=O)C2)c(C)n1Cc1ccccn1 | -2.33%
Cc1ccc(NS(=O)(=O)c2cc3c(c(C(=O)O)c2)OCCO3)c(F)c1 | -9.36%
O=C(c1cccc2c1OCO2)N1CCCCC1Cn1cccn1 (stereo not drawn) | -1.25%
CNS(=O)(=O)c1cc(C(=O)NC2CCOc3ccccc32)cc(C)c1C (stereo not drawn) | 6.82%
CC(C)Cc1noc(CN2CCOC(Cn3cncn3)C2)n1 (stereo not drawn) | -2.58%
Cc1nc(C)n(CC2CCCN2CCOc2cccc(F)c2)n1 (stereo not drawn) | -0.945%
CCN(CC)S(=O)(=O)N1C[C@@H](c2ccccc2)[C@H]2[C@H]1CCCCCN2C | -10.4%
